From ChEMBL document CHEMBL3351425, “Lactones from Ficus auriculata and their effects on the proliferation function of primary mouse osteoblasts in vitro” (2014)

Assays:
Type in all cases: functional, Osteoblast
[1] = Induction of cell proliferation in osteoblasts (unknown origin) at 1 uM after 48 hrs by MTT assay relative to untreated control
Summary of the method: (§1)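 Primary mouse osteoblasts were seeded at 2 × 10^3 cells/well and cultured 24 h, then exposed to compound for 48 h. MTT (5.0 mg/ml) was added for a further 4 h at 37 °C, and formazan was dissolved in DMSO. OD was read at 570 nm. Viability = (OD sample − blank)/(OD untreated control − blank) × 100. The blank was cell-free medium.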

[2] = Induction of cell proliferation in osteoblasts (unknown origin) at 100 uM after 48 hrs by MTT assay relative to untreated control; summary of the method: as §1
[3] = Induction of cell proliferation in osteoblasts (unknown origin) at 10 uM after 48 hrs by MTT assay relative to untreated control; summary of the method: as §1

| SMILES | Activity [1] [%] | Activity [2] [%] | Activity [3] [%] |
| --- | --- | --- | --- |
| COC1=CC(=O)C=C2CCCC(=O)CCC[C@@H](C)OC(=O)[C@@]21O | 10 | 2.61 | 8.94 |
| COc1cc(O)cc2c1C(=O)O[C@H](C)CCCCCCC2 | 3.45 | 51.55 | 14.19 |
| [F-].[Na+] [SODIUM FLUORIDE] | 12.15 | 22.54 | 18.76 |
| COc1cc(O)cc2c1C(=O)O[C@H](C)CC[C@@H](O)CCCC2 | 3.97 | 2.1 | -6.67 |
| COC1=CC(=O)C=C2CCCCCCC[C@@H](C)OC(=O)[C@@]21O | -7.91 | -68.32 | -43.92 |
| COc1cc(O)cc2c1C(=O)O[C@H](C)CCC(=O)CCCC2 | 2.87 | 3.28 | -4.29 |
| C[C@@H]1CCCCCCCc2cc(O)cc(O)c2C(=O)O1 | 1.67 | 19.48 | -4.54 |
| COC1=CC(=O)C=C2CCCCC(=O)CC[C@@H](C)OC(=O)[C@@]21O | 12.54 | 19.62 | 10.92 |
